Measured values gathered from unrelated publications.
Compare with care: the assays were run in different laboratories.

Compound	system	setting	measurement	result
CC(C)(O)c1ccccc1-c1ccc2[nH]c(/C=C/c3ccc(C(F)(F)F)cc3)nc2c1	male human, plasma	oral, 5 mg, single dose, fasted, healthy volunteers	MRT	43.6 h
CC(C)(Nc1nc(-c2ccccn2)nc2ccccc12)c1ccccn1	female BALB/c mouse, plasma	intravenous, 1 mg/kg, 4.98 min	concentration	1460 ng/mL
c1cnc2ccc(Nc3nc(NC4CC4)c4nc[nH]c4n3)cc2c1	human, plasma	oral, 400 mg/m², patients	MRT(0-t)	6.8 h
O=S(=O)(c1ccc(-c2ccc3nccc(Nc4ccncn4)c3c2)cc1)N1CCOCC1	female BALB/c mouse, plasma	intraperitoneal, 10 mg/kg, 24 h	concentration	0 ng/mL
O=C(O)C1CCN(c2ncc(-c3ccc4c(c3)OCCCO4)s2)CC1	male Swiss mouse, plasma	oral, 30 mg/kg, 1 h, single dose	concentration	7580 ng/mL
CC(C)(C)c1ccc(O)c(CN(Cc2cc(C(C)(C)C)ccc2O)C2CCC(NC(N)=O)CC2)c1 (stereo not drawn)	male C57BL/6 mouse, brain	intraperitoneal, 25 mg/kg, single dose	half-life	10.1 h
CC(C)Oc1cccc(-c2cnc(N3CCC(C(N)=O)CC3)s2)c1	male Swiss mouse, brain	oral, 30 mg/kg, 4 h, single dose	concentration	83 nM
CC(C)CN(C[C@@H](O)[C@H](Cc1ccccc1)NC(=O)O[C@H]1CO[C@H]2OCC[C@H]21)S(=O)(=O)c1ccc(N)cc1	BALB/c mouse, plasma	intravenous, 2.5 mg/kg, 6 h	concentration	4.19 ng/mL
O=c1nc(N2CCN(CC3CCCCC3)CC2)sc2c([N+](=O)[O-])cc(C(F)(F)F)cc12	CD-1 mouse, plasma	oral, 100 mg/kg, 8 h	concentration	336 ng/mL
